The values below come from ChEMBL document CHEMBL1149258, “Synthesis and structure-activity relationships of novel histamine H1 antagonists: indolylpiperidinyl benzoic acid derivatives” (J Med Chem, 2004).

In test [1] the test system is Rattus norvegicus. Put plainly: Inhibition of increase in histamine-induced cutaneous vascular permeability in orally dosed Wistar rat model after 4 hrs. Format: functional. Conditions: po. The procedure, abridged:
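Fasted male rats (150-175 g; n=5 per condition) dosed orally in 0.5% methylcellulose/0.1% Tween 80. At 4 h, under light ether, received four intradermal injections of 5 µg histamine, then 0.5% Evans Blue iv. Killed 1 h later. Papule area from maximum and minimum diameters (ellipse); inhibition of papule area; ED50 (mg/kg, po).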

Test [2] deals with T1, Adrenergic receptor alpha-1 (Rattus norvegicus, UniProt P15823+P23944+P43140).
T1 sequence (P15823 whole entry): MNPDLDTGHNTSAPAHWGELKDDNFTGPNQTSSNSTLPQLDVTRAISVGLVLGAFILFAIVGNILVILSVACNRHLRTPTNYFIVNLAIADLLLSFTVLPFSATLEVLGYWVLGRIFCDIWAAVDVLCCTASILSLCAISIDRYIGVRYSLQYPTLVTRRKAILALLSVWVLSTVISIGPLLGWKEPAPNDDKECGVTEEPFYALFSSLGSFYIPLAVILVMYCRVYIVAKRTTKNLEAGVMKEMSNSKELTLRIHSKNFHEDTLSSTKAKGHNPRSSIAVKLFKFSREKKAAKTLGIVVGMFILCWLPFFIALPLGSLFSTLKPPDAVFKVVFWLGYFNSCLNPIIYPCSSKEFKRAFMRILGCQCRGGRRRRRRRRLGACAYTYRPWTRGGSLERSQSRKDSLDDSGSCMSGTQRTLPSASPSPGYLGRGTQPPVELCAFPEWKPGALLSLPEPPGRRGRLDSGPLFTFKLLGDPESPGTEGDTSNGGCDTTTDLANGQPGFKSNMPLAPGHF
T1 sequence (P23944 whole entry): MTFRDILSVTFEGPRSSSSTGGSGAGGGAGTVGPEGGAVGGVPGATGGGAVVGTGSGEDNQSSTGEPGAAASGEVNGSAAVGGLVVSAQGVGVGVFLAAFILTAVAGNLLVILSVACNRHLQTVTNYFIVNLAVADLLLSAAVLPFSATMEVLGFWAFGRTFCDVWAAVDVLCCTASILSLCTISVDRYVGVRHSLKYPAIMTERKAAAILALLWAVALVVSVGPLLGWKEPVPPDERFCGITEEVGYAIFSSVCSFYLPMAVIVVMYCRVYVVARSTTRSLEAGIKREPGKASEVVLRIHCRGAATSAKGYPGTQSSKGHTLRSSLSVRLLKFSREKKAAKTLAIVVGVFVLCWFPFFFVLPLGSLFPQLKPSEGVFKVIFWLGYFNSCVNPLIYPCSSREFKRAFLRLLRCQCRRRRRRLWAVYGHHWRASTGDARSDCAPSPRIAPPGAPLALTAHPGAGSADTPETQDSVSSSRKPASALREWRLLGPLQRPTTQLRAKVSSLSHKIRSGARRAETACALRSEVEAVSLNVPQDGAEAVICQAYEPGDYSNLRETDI
T1 sequence (P43140 whole entry): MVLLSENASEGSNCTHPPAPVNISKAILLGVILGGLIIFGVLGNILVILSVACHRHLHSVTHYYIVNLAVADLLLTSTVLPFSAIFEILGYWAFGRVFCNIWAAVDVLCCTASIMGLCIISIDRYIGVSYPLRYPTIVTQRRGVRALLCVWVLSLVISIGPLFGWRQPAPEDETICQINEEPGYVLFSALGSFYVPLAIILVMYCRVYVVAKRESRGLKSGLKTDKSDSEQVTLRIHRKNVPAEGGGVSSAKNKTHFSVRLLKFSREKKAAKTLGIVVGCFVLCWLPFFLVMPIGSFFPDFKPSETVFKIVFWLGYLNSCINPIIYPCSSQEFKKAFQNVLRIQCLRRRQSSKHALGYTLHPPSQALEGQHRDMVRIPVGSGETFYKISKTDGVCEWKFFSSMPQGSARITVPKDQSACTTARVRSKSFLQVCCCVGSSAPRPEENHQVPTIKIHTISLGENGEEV
Put plainly: Displacement of [3H]prazosin from adrenergic alpha-1 receptor in rat brain membranes. Format: cell membranes. The essentials:
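Rat brain membranes (340 µg protein/mL) with 0.25 nM [3H]-prazosin in 50 mM Tris-HCl pH 7.7, room temperature, 60 min, filtration. Nonspecific binding with 100 µM prazosin. Several concentrations run in duplicate; IC50 by nonlinear regression.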
On the technique in general: Displacement assays read how much labelled ligand stays bound in the presence of the test substance.

The target of the next test is Histamine H1 receptor (Cavia porcellus, UniProt P31389). Put plainly: Displacement of [3H]mepyramine from histamine H1 receptor in guinea pig cerebellum membranes. Format: cell membranes, Membrane. The essentials:
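Guinea pig cerebellum membranes (160 µg/mL) incubated with 0.7 nM [3H]-mepyramine at 30 °C for 30 min, 0.5 mL final volume, ended by filtration. Nonspecific binding with 10 µM promethazine. At least six concentrations in duplicate; IC50 by nonlinear regression. Compound stocks 10^-2 M in DMSO, diluted in 50% DMSO.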

Test [3] has as its system Rattus norvegicus. Put plainly: Inhibition of increase in histamine-induced cutaneous vascular permeability in orally dosed Wistar rat model after 8 hrs. Format: functional. As to conditions: po. The procedure, abridged:
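Male Wistar rats (150-175 g), fasted, dosed orally in 0.5% methylcellulose/0.1% Tween 80 (10 mL/kg), n=5. At 1 or 8 h after dosing, four intradermal injections of 5 µg histamine were given, plus iv 0.5% Evans Blue. Papule area (ellipse) measured 1 h later. ED50 in mg/kg po.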

The ED50 is the midpoint of the dose-response relation. A lower ED50 goes with greater potency. The IC50 is the midpoint of a concentration-inhibition curve. Read a high IC50 as weaker potency.

Sequence of Histamine H1 receptor (P31389 whole entry): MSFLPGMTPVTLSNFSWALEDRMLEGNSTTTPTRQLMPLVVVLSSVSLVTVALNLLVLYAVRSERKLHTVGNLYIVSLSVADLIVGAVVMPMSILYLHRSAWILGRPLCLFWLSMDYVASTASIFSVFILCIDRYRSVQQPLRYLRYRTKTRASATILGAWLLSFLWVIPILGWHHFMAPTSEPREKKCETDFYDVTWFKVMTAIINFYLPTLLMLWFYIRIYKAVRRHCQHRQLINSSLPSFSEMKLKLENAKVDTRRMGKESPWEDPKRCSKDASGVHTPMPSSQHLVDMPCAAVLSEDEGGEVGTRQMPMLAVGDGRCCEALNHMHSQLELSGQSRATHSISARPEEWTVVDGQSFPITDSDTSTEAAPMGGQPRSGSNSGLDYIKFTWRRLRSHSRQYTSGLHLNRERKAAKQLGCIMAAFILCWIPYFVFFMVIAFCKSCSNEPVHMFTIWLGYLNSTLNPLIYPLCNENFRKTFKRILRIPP

With `O=C(O)c1cccc(CN2CCC(c3cn(Cc4cccs4)c4ccccc34)CC2)c1`, the ED50 in the test with Rattus norvegicus [1] amounted to 3 mg/kg. For the same compound, the IC50 in test [2] is over 10 µM.
In the case of `CCOCCn1cc(C2CCN(CCOc3ccccc3C(=O)O)CC2)c2ccc(F)cc21`, the IC50 at Histamine H1 receptor is 0.076 µM (antagonist); in test [2], 10 µM.
Turning to `COCCn1cc(C2CCN(Cc3cccc(C(=O)O)c3)CC2)c2ccc(F)cc21`, the IC50 on Histamine H1 receptor is 0.15 µM (antagonist); in test [2], over 10 µM. This compound also displayed a 50% effective dose (ED50) with Rattus norvegicus [1] of 1 mg/kg.
Taken in the same sequence, the figures for `CCOCCn1cc(C2CCN(Cc3ccccc3OCC(=O)O)CC2)c2ccccc21` were 0.196 µM (antagonist), over 10 µM and over 3 mg/kg.
In turn, `CCOCCn1cc(C2CCN(Cc3ccc(OC)c(C(=O)O)c3)CC2)c2ccccc21` displayed an ED50 in the test on Rattus norvegicus [1] of 0.02 mg/kg.
Regarding `O=C(O)c1ccccc1OCCN1CCC(c2cn(Cc3cccs3)c3ccccc23)CC1`, the values for the IC50 (on Histamine H1 receptor; in test [2]) were 0.098 µM (antagonist) and 3.7 µM, respectively.
On to `CCOCCn1cc(C2CCN(Cc3ccc(OCC(=O)O)cc3)CC2)c2ccccc21`, for which the IC50 at Histamine H1 receptor is 0.322 µM (antagonist); in test [2], over 10 µM. In the test on Rattus norvegicus [1], this compound yielded a 50% effective dose (ED50) of over 3 mg/kg.
The matching figures for `CCOCCn1cc(C2CCN(Cc3cc(C(=O)O)ccc3Br)CC2)c2ccccc21`: 0.345 µM (antagonist), over 10 µM and 3 mg/kg.
`COCCn1cc(C2CCN(CCOc3ccccc3C(=O)O)CC2)c2ccccc21`: in the test with Rattus norvegicus [1], the 50% effect level (ED50) was put at a dose of 1.1 mg/kg. Besides, in test [2], the IC50 was over 10 µM.
As for `O=C(O)c1ccccc1OCCN1CCC(c2cn(CC3CC3)c3cc(F)ccc23)CC1`, the median effective dose (ED50) in the test with Rattus norvegicus [3] is 0.5 mg/kg (antagonist); in the test on Rattus norvegicus [1] it was 0.11 mg/kg. Besides, the half-maximal inhibitory concentration (IC50) in test [2] is over 10 µM.
`O=C(O)c1ccccc1OCCN1CCC(c2cn(CCc3ccccn3)c3ccccc23)CC1`: the IC50 was 0.57 µM (antagonist) at Histamine H1 receptor and over 10 µM in test [2].
As for `CCOCCn1cc(C2CCN(Cc3ccccc3C(=O)O)CC2)c2ccccc21`, the values for the IC50 (at Histamine H1 receptor; in test [2]) were 0.33 µM (antagonist) and over 10 µM, respectively. In the test with Rattus norvegicus [1], this compound had a 50% effective dose (ED50) of 3 mg/kg.
Taken in the same sequence, the figures for `CCOCCn1cc(C2CCN(Cc3cccc(C(=O)O)c3)CC2)c2cc(OC)ccc21` were 0.5 µM (antagonist), over 10 µM and over 3 mg/kg.
On to `CCOCCn1cc(C2CCN(CCOc3cccc(C(=O)O)c3)CC2)c2ccccc21`, for which the IC50 in test [2] worked out at 2 µM.
Regarding `CCOCCn1cc(C2CCN(CCOc3cccc(F)c3C(=O)O)CC2)c2ccccc21`, the IC50 at Histamine H1 receptor was 0.5 µM (antagonist); in test [2], 10 µM.
Compound `O=C(O)c1ccccc1OCCN1CCC(c2cn(Cc3ccc(Cl)s3)c3ccccc23)CC1` returned an ED50 with Rattus norvegicus [1] of 3 mg/kg.
Consider `CCOCCn1cc(C2CCN(CCOc3ccccc3C(=O)O)CC2)c2cc(Br)ccc21`, for which the concentration for half-maximal inhibition (IC50) was 0.15 µM (antagonist) at Histamine H1 receptor and 3.6 µM in test [2].
As for `O=C(O)c1ccccc1OCCN1CCC(c2cn(Cc3ccco3)c3cc(F)ccc23)CC1`, the figures for the ED50 with Rattus norvegicus [3] and with Rattus norvegicus [1] were 2.2 mg/kg (antagonist) and 0.32 mg/kg, respectively. Besides, the concentration for half-maximal inhibition (IC50) on Histamine H1 receptor was 0.037 µM (antagonist); in test [2] it was over 10 µM.
As for `CCOCCn1cc(C2CCN(CCOc3ccsc3C(=O)O)CC2)c2ccccc21`, the IC50 at Histamine H1 receptor is 0.1 µM (antagonist); in test [2] it was under 10 µM.
Regarding `CCOCCn1cc(C2CCN(Cc3cccc(C(=O)O)c3)CC2)c2ccccc21`, the IC50 on Histamine H1 receptor was 0.218 µM (antagonist). Besides, in the test with Rattus norvegicus [1], the 50% effective dose (ED50) stood at 0.011 mg/kg.
Regarding `O=C(O)c1ccccc1OCCN1CCC(c2cn(Cc3ccc(Cl)s3)c3cc(F)ccc23)CC1`, the IC50 was 0.028 µM (antagonist) on Histamine H1 receptor and over 10 µM in test [2]. For the same compound, in the test with Rattus norvegicus [1], the ED50 worked out at 1 mg/kg.
Turning to `CCOCCn1cc(C2CCN(CCOc3c(Br)cc(Br)cc3C(=O)O)CC2)c2ccccc21`, the IC50 is 0.225 µM (antagonist) on Histamine H1 receptor and 6.9 µM in test [2].
In the test with Rattus norvegicus [1], `O=C(O)c1ccccc1OCCN1CCC(c2cn(Cc3ccco3)c3ccccc23)CC1` had an ED50 of 3 mg/kg. Moreover, the half-maximal inhibitory concentration (IC50) in test [2] is over 10 µM.
On to `CCOCCn1cc(C2CCN(CCOc3ccccc3C(=O)O)CC2)c2cccc(C)c21`, for which the IC50 on Histamine H1 receptor is 0.5 µM (antagonist); in test [2], 7.6 µM.
In the case of `C=CCn1cc(C2CCN(CCOc3ccccc3C(=O)O)CC2)c2ccccc21`, the ED50 in the test with Rattus norvegicus [1] was found to be 3 mg/kg. The compound also displayed a half-inhibitory concentration (IC50) in test [2] of over 10 µM.
With `CCOCCn1cc(C2CCN(CCOc3ccccc3C(=O)O)CC2)c2cccc(Br)c21`, the concentration for half-maximal inhibition (IC50) was 0.08 µM (antagonist) at Histamine H1 receptor and 10 µM in test [2]. The compound also displayed an ED50 in the test on Rattus norvegicus [1] of over 3 mg/kg.
For the compound `CCOCCn1cc(C2CCN(CCOc3cc(OC)ccc3C(=O)O)CC2)c2ccccc21`, the half-inhibitory concentration (IC50) on Histamine H1 receptor was 0.034 µM (antagonist). In addition, the 50% effect level in the test on Rattus norvegicus [1] (ED50) was put at a dose of 0.17 mg/kg.
On to `CCOCCn1cc(C2CCN(CCOc3ccc(C(C)=O)cc3C(=O)O)CC2)c2ccccc21`, for which the half-inhibitory concentration (IC50) on Histamine H1 receptor is 0.219 µM (antagonist); in test [2] it was over 10 µM.
Consider `CCOCCn1cc(C2CCN(Cc3cccc(OCC(=O)O)c3)CC2)c2ccccc21`, for which the IC50 on Histamine H1 receptor is 0.13 µM (antagonist); in test [2], over 10 µM. This compound also registered a median effective dose (ED50) in the test on Rattus norvegicus [1] of 3 mg/kg.
`O=C(O)c1cccc(CN2CCC(c3cn(Cc4ccc(Cl)s4)c4ccccc34)CC2)c1`: the IC50 at Histamine H1 receptor is 0.103 µM (antagonist). Besides, the ED50 in the test with Rattus norvegicus [1] was over 3 mg/kg.
In the case of `O=C(O)c1ccccc1OCCN1CCC(c2cn(CCC3COCCO3)c3ccccc23)CC1` (configuration not stated), the figures for the IC50 (at Histamine H1 receptor; in test [2]) were 0.39 µM (antagonist) and 6.2 µM, respectively. In the test with Rattus norvegicus [1], this compound displayed a median effective dose (ED50) of 3 mg/kg.
Consider `CCOCCn1cc(C2CCN(CCOc3ccccc3C(=O)O)CC2)c2ccc(C(F)(F)F)cc21`, for which the IC50 is over 0.5 µM at Histamine H1 receptor and 6.9 µM in test [2].
The matching figures for `CCOCCn1cc(C2CCN(CCOc3ccc(C)cc3C(=O)O)CC2)c2ccccc21`: 0.221 µM (antagonist) and 8.6 µM.
Regarding `CCOCCn1cc(C2CCN(CCOc3ccccc3C(=O)O)CC2)c2cc(F)ccc21`, the half-maximal inhibitory concentration (IC50) on Histamine H1 receptor was 0.1 µM (antagonist); in test [2], 10 µM.
As for `O=C(O)c1cccc(CN2CCC(c3cn(Cc4ccco4)c4ccccc34)CC2)c1`, the 50% inhibitory concentration (IC50) on Histamine H1 receptor was 0.087 µM (antagonist); in test [2], over 10 µM. In addition, in the test on Rattus norvegicus [1], it took a dose of 1 mg/kg to reach the 50% effect level (ED50).
Take `CCOCCn1cc(C2CCN(CCOc3ccc(C(=O)O)cc3)CC2)c2ccccc21`: in test [2], the IC50 came to 3 µM.
